Experimental data gathered from unrelated publications.
Target: Testis-specific serine/threonine-protein kinase 3 (TSSK3, Homo sapiens, UniProt Q96PN8)
Sequence (Q96PN8 1-268, as in one of the studies): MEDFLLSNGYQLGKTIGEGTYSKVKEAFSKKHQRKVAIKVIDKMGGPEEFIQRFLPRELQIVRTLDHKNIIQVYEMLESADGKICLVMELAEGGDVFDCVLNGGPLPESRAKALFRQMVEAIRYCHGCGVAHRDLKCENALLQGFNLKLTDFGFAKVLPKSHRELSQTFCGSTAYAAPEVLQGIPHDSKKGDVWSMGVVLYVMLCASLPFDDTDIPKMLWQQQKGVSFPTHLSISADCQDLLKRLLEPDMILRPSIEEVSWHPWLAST

Compound	test	conditions	measurement	result
O=C(Nc1cnn(-c2csc(C(=O)NC3COC3)c2)c1)Nc1ccccc1Cl	enzyme activity, inhibitor	5 µM	remaining activity	97.7%
CC1CCCN1c1nccc(-c2cnn3ncccc23)n1 (stereo not shown)	binding	1 µM	remaining binding	99%
Cc1ccc(C(=O)Nc2ccc(CN3CCN(C)CC3)c(C(F)(F)F)c2)cc1C#Cc1cnc2cccnn12	enzyme activity, inhibitor	23.5 nM	remaining activity	84%
CC(C)(O)[C@H]1CC[C@H](Nc2ccc3ncc(-c4cccc(C(F)(F)F)c4)n3n2)CC1	enzyme activity, inhibitor	1 µM	remaining activity	110%
CO[C@H]1CC[C@H](CNc2ccc(S(=O)(=O)NC(=O)c3ccc(N4CCN(CC5=C(c6ccc(Cl)cc6)CC(C)(C)CC5)CC4)cc3Oc3cnc4[nH]ccc4c3)cc2[N+](=O)[O-])CC1	cell-free assay, competition with immobilised ligand	1 µM	remaining binding	70%
Cc1sc(C(=O)NC2COC2)cc1-n1cc(NC(=O)Nc2c(F)cccc2Cl)cn1	enzyme activity, inhibitor	10 µM	remaining activity	100%
COc1cc(Cl)c(C(=O)N[C@@H](CN[C@H]2CC[C@@H](N)CC2)Cc2ccc(C#N)cc2)cc1-c1ccc(CN[C@H](C)c2ccc(C)cc2)o1	enzyme activity, inhibitor	1 µM	remaining activity	97%
CSc1cccnc1N1CCN(Cc2nc3ccccc3[nH]2)CC1	cell-free assay, competition with immobilised ligand	1 µM	remaining binding	98%
Nc1ncnc2occ(-c3ccc(NC(=O)Nc4cc(C(F)(F)F)ccc4F)cc3)c12	cell-free assay, inhibitor	20 µM	remaining signal	39%
CN1CC(Oc2cnc(C#N)cc2-c2ccn3nc(NC(=O)C4CC4)cc3c2)C1	enzyme activity, inhibitor	1 µM	inhibition	-3%
